Drawing on ChEMBL document CHEMBL4823270, “A first-in-class anticancer dual HDAC2/FAK inhibitors bearing hydroxamates/benzamides capped by pyridinyl-1,2,4-triazoles” (Eur J Med Chem, 2021), this text covers inhibition of growth, IC50 and inhibition in vitro for five compounds.

The term IC50 denotes the concentration that inhibits the measured activity by half.

In assay [1] the test system is A498. Put plainly: Growth inhibition of human A498 cells at 10 uM incubated for 24 hrs by MTT assay relative to control. Type of assay: functional. As to conditions: read-out: GI. The gist of the method: (§1)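 Cells seeded at 1 × 10^4 per well, cultured overnight, then exposed to 10 μM compound or DMSO (negative control) for 24 h. After a PBS wash, MTT (2 mg/ml) was added for 4 h at 37°C and formazan dissolved in DMSO. OD read at 570 nm. Growth inhibition = 1 − (OD treated/OD control); at least three independent experiments.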
In general terms: Tetrazolium dyes change colour on reduction, which living cells bring about.

The next assay has as its system HCT-116. Put plainly: Growth inhibition of human HCT-116 cells at 10 uM incubated for 24 hrs by MTT assay relative to control. Type of assay: functional. The following applies: read-out: GI. The essentials: as §1
In another assay the test system is K562. Put plainly: Growth inhibition of human K562 cells at 10 uM incubated for 24 hrs by MTT assay relative to control. Type of assay: functional. The following applies: read-out: GI. The gist of the method:
as §1

A further assay concerns the target Histone deacetylase 3 (Homo sapiens, UniProt O15379). Put plainly: Inhibition of human full-length recombinant HDAC3 preincubated for 5 mins followed by HDAC substrate addition and further incubated for 45 mins by fluorescence microplate reader assay.
For assay [2], the system named is A498. Put plainly: Antiproliferative activity against human A498 cells assessed as cell growth inhibition incubated for 24 hrs by MTT assay. Type of assay: functional, cell-based. As to conditions: A498, 24 h.
The subject of assay [3] is CAKI-1. Put plainly: Growth inhibition of human CAKI-1 cells at 10 uM incubated for 24 hrs by MTT assay relative to control. Type of assay: functional. As to conditions: read-out: GI. The essentials: as §1
The target of a further assay is Histone deacetylase 1 (Homo sapiens, UniProt Q13547). Description: Inhibition of human full-length recombinant HDAC1 preincubated for 5 mins followed by HDAC substrate addition and further incubated for 45 mins by fluorescence microplate reader assay.
Chain of Histone deacetylase 1 (Q13547 whole entry): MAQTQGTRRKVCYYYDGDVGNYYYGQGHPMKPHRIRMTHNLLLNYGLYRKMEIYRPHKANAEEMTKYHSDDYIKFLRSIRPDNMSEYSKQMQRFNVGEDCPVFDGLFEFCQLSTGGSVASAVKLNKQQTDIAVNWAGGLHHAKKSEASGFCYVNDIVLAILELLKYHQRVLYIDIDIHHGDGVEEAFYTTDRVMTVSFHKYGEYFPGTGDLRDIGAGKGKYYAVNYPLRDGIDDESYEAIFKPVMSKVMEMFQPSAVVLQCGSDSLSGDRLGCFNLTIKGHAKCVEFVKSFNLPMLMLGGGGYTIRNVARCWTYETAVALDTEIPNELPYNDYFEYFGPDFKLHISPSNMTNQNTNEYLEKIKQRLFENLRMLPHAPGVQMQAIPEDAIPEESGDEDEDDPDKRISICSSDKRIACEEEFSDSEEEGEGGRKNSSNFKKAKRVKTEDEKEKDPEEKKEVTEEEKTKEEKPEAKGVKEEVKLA
A further assay deals with Focal adhesion kinase 1 (Homo sapiens, UniProt Q05397). Put plainly: Inhibition of FAK (unknown origin) by FRET-based Z'-Lyte assay. The essentials: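 Recombinant FAK kinase activity measured with the FRET-based Z'-LYTE format; the same platform was used for a kinase panel (FAK, FLT, FRK, IGF-1R, BTK). IC50 values determined.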
Chain of Focal adhesion kinase 1 (Q05397 whole entry): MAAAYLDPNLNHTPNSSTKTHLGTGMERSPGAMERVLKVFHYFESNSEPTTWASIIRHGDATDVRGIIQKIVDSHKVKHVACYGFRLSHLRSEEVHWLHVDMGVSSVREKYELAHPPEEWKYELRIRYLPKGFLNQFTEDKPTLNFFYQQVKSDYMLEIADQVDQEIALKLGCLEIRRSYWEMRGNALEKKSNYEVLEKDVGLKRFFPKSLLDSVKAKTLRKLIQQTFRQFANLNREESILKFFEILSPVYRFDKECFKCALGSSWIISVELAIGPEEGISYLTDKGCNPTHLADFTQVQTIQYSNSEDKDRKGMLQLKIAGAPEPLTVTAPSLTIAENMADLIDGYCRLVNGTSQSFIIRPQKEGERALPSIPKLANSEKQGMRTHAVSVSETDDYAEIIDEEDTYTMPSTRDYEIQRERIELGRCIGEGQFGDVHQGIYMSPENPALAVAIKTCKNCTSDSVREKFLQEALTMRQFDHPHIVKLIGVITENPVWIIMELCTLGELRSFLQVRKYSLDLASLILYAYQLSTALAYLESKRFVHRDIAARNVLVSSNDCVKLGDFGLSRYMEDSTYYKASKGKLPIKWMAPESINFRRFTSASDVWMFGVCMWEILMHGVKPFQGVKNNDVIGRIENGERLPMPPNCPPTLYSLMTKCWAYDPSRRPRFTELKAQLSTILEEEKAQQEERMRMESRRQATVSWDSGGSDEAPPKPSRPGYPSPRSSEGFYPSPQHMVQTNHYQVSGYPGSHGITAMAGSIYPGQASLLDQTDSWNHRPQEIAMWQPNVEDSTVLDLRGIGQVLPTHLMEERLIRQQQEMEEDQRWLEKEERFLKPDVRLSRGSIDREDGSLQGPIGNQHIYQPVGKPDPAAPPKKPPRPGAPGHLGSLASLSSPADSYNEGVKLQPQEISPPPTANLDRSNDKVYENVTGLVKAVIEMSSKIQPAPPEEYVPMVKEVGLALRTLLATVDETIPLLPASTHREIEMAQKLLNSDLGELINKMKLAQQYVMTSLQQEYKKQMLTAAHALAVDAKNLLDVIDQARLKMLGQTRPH
Assay [4] concerns the target T1, Protein deacetylase HDAC6 (Homo sapiens, UniProt Q9UBN7).
T1 sequence (Q9UBN7 whole entry): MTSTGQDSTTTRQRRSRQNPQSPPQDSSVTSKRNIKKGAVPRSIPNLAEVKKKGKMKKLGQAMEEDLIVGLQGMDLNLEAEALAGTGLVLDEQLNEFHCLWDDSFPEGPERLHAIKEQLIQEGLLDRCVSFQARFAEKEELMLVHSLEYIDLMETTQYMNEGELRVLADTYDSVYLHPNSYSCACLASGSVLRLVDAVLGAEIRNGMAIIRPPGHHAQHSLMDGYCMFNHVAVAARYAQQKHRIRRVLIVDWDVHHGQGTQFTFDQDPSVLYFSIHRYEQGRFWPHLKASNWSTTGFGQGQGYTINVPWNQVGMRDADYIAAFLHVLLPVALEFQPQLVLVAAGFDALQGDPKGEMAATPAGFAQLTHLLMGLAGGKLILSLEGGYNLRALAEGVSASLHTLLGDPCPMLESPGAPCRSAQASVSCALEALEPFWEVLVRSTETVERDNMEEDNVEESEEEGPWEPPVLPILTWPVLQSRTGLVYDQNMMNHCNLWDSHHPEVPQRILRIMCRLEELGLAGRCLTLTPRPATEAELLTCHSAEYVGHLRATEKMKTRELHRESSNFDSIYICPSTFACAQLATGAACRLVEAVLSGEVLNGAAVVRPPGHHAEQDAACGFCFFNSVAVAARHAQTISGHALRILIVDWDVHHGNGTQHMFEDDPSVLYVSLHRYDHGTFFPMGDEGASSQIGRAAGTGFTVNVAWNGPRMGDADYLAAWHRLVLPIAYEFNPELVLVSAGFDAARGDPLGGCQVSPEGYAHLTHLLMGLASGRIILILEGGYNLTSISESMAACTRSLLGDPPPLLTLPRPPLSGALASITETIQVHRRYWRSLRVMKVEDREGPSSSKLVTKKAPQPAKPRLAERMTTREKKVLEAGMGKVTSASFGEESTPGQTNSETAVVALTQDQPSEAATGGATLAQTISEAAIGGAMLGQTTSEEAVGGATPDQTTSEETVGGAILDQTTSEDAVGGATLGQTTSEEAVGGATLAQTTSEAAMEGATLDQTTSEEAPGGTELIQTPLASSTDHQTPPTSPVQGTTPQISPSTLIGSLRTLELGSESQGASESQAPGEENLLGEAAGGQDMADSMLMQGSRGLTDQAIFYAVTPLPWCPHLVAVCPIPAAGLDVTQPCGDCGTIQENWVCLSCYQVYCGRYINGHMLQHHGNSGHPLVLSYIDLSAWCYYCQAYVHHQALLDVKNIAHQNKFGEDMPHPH
Description: Inhibition of human full-length recombinant HDAC6 preincubated for 5 mins followed by HDAC substrate addition and further incubated for 45 mins by fluorescence microplate reader assay.

For the next assay, the system named is HT-29. Description: Growth inhibition of human HT-29 cells at 10 uM incubated for 24 hrs by MTT assay relative to control. Type of assay: functional. The following applies: read-out: GI. The gist of the method: as §1
Another assay deals with T2, Histone deacetylase 8 (Homo sapiens, UniProt Q9BY41).
T2 sequence (Q9BY41 whole entry): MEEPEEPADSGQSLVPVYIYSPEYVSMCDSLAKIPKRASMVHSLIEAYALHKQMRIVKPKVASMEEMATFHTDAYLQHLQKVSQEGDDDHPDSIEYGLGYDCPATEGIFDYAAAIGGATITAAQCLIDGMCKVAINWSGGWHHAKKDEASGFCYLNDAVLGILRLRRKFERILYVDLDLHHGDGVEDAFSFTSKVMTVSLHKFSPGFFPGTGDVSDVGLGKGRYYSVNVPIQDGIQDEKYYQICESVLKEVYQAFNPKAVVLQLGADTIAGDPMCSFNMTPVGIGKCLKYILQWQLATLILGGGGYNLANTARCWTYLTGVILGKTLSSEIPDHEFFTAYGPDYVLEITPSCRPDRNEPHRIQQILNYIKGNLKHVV
Put plainly: Inhibition of human full-length recombinant C-terminal His-tagged HDAC8 expressed in baculovirus infected Sf9 insect cells preincubated for 5 mins followed by HDAC substrate addition and further incubated for 45 mins by fluorescence microplate reader assay.

For the next assay, the target named is Histone deacetylase 2 (Homo sapiens, UniProt Q92769). Put plainly: Inhibition of human full-length recombinant HDAC2 preincubated for 5 mins followed by HDAC substrate addition and further incubated for 45 mins by fluorescence microplate reader assay.
Chain of Histone deacetylase 2 (Q92769 whole entry): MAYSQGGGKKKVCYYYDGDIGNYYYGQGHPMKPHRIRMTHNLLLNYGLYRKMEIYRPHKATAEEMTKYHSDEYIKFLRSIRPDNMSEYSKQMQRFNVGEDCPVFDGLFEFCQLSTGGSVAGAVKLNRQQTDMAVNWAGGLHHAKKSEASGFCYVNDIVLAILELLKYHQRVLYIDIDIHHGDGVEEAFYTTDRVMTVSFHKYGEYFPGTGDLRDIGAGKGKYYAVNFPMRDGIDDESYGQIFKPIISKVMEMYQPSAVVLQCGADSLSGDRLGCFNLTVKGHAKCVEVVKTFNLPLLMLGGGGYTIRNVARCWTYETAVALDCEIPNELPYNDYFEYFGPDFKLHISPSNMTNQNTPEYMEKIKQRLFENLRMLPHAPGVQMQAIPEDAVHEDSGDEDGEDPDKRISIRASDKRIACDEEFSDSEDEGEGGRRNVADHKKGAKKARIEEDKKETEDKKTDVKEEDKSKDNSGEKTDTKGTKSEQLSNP
The subject of assay [5] is CAKI-1. Put plainly: Antiproliferative activity against human CAKI-1 cells assessed as cell growth inhibition incubated for 24 hrs by MTT assay. The following applies: CAKI-1, 24 h. The assay is classed as functional, cell-based.
The subject of another assay is KG-1. Put plainly: Growth inhibition of human KG-1 cells at 10 uM incubated for 24 hrs by MTT assay relative to control. Type of assay: functional. The following applies: KG-1, 24 h. The gist of the method: as §1

Chain of Histone deacetylase 3 (O15379 whole entry): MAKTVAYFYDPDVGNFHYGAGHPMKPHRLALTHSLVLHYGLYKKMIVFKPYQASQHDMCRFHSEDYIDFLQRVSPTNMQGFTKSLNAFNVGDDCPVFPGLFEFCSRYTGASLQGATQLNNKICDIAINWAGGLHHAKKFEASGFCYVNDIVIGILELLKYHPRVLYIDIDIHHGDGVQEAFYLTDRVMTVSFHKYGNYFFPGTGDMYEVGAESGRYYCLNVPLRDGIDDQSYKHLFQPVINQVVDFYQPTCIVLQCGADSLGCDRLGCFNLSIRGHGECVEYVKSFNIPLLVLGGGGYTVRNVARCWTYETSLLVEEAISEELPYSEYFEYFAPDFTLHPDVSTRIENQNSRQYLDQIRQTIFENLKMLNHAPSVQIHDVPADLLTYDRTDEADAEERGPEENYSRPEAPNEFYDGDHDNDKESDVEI

In the case of `Cn1c(SCCCCCC(=O)O)nnc1-c1ccncc1`, the inhibition of growth at 10 µM in the assay on A498 [1] was determined as 45.3%; in the assay with HCT-116 it was 20.1%; with K562, 18.2%; with CAKI-1 [3], 34.7%; with HT-29 it was 34.2%. For the same compound, the IC50 on Histone deacetylase 3 stood at 84.6 µM; with A498 [2] it was 12.3 µM; at Histone deacetylase 1, 8.93 µM; on Focal adhesion kinase 1 it was 0.0503 µM; in assay [4] it was 78.4 µM; on Histone deacetylase 8, 12 µM. Moreover, the IC50 was determined as 7.36 µM at Histone deacetylase 2 and 16.5 µM with CAKI-1 [5]. Also, the inhibition in vitro at 10 µM with KG-1 is 55.9%.

Consider `Cn1c(SCCCCCC(=O)Nc2ccccc2N)nnc1-c1ccncc1`, for which the inhibition of growth at 10 µM stood at 45.3% in the assay with A498 [1]; 54.4% in the assay with HCT-116; 44.9% with K562; 50.8% in the assay with CAKI-1 [3]; 71.4% in the assay on HT-29. Further, the IC50 was found to be 84.1 µM at Histone deacetylase 3; 13.4 µM in the assay with A498 [2]; 40.2 µM on Histone deacetylase 1; 0.0571 µM against Focal adhesion kinase 1; 14.2 µM in [4]; 7.28 µM at Histone deacetylase 8. Besides, the IC50 came to 14.4 µM on Histone deacetylase 2 and 9.87 µM with CAKI-1 [5]. This compound also displayed an inhibition in vitro at 10 µM in the assay with KG-1 of 63.1%.

With `O=C(CCCCCSc1nnc(-c2ccncc2)n1-c1ccccc1)NO`, the inhibition of growth at 10 µM in the assay on A498 [1] turned out to be 4.36%; in the assay on HCT-116, 3.56%; with K562, 8.34%; with HT-29 it was 1.09%. Moreover, the IC50 at Histone deacetylase 3 was greater than 300 µM; with A498 [2], 174 µM; on Histone deacetylase 1, greater than 300 µM; on Focal adhesion kinase 1, 0.425 µM; in assay [4], 246 µM; at Histone deacetylase 8, greater than 300 µM. The IC50 worked out at 32.4 µM at Histone deacetylase 2 and 92.4 µM in the assay on CAKI-1 [5]. The compound also had an inhibition in vitro at 10 µM with KG-1 of 11.2%.

For the compound `C=CCn1c(SCCCCCC(=O)NO)nnc1-c1ccncc1`, the inhibition of growth at 10 µM is 11.1% with A498 [1]; 2.07% with HCT-116; 16.1% in the assay with K562; 8.62% in the assay on CAKI-1 [3]; 41.3% in the assay with HT-29. The IC50 at Histone deacetylase 3 was 222 µM; in the assay with A498 [2], 76.4 µM; at Histone deacetylase 1, greater than 300 µM; against Focal adhesion kinase 1, 0.189 µM; in assay [4], 288 µM; at Histone deacetylase 8, 11.1 µM. Besides, the IC50 on Histone deacetylase 2 is 11.7 µM; in the assay with CAKI-1 [5], 89.4 µM. The inhibition in vitro at 10 µM in the assay on KG-1 is 5.91%.

Consider `C=CCn1c(SCc2ccc(C(=O)NO)cc2)nnc1-c1ccncc1`, for which the inhibition of growth at 10 µM in the assay on A498 [1] came to 44.9%; in the assay on HCT-116 it was 44.1%; in the assay on K562 it was 36.1%; with CAKI-1 [3], 50.2%; with HT-29, 25.3%. In addition, the IC50 at Histone deacetylase 3 was 20.7 µM; with A498 [2], 13.2 µM; at Histone deacetylase 1 it was 19.6 µM; on Focal adhesion kinase 1 it was 0.0461 µM; in assay [4] it was 9.86 µM; at Histone deacetylase 8, 28.4 µM. The IC50 was 11.2 µM on Histone deacetylase 2 and 9.56 µM in the assay with CAKI-1 [5]. The compound further came in with an inhibition in vitro at 10 µM in the assay on KG-1 of 62%.
